Screening results (PubChem)
An excerpt weighted towards active compounds, which were near 3% of everything screened.
MC4R ag barr: activates human MC4R beta-arrestin recruitment. P32245. U2OS MC4R beta-arrestin complementation, luminescence; percent of melanotan II response, DMSO zero. activation, % at 8.9 µM. 0.98% of 360,000 active. AID 540308;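 active = activation above a per-plate cutoff, the mean activation of sample wells on that plate plus 3 SD, cut at about 8% in these data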
ABHD5-PLIN5 inh: ABHD5-PLIN5 protein interaction inhibition | Split G. princeps luciferase complementation, luminescence, 4 h | 0.78% of 360,000 active | inhibition, % at 4 µM;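 active = inhibition above the mean inhibition across every tested compound plus 3 SD, cut at about 22% in these data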;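 note: 0% = DMSO only wells and the 100% control is not disclosed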
MC4R antagonist: antagonists of human melanocortin 4 receptor (MC4R); MC4R-expressing cells, MTII-stimulated cAMP, LANCE TR-FRET; inhibition, % at 6.5 µM; P32245; 0.48% of 360,000 active;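 active = inhibition above its plate's cutoff, the mean of tested wells on that plate plus 3 SD, cut at about 29% in these data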;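 note: 0% = Melanotan II alone and 100% = Melanotan II plus saturating MCL0020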
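System – human MC4R-expressing U2OS cells · Also added – Melanotan II · Dosing – one concentration, 6.5 µM nominal · Timing – 30-min compound, 1-h challenge, 1-h detection, room temperature · Measured by – Eu-cAMP/anti-cAMP TR-FRET, emission 671 nm · Replicates – singlicate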
PfGluPho inh: PfG6PD (Plasmodium falciparum) enzyme inhibition; 0.78% of 350,000 active; inhibition, % at 20 µM; PfGluPho enzyme, NADPH resazurin-diaphorase fluorescence;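 active = inhibition reaching at least a set limit at 20 µM in the primary screen, cut at about 59% in these data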;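 note: 0% = DMSO wells with substrate and 100% = DMSO wells lacking glucose-6-phosphate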
Beta2AR agonist: human beta-2 adrenergic receptor agonism by FAP; Am2.2-beta2AR cells, FAP receptor internalization, flow cytometry; 0.43% of 340,000 active; P07550; response, % (concentration not given with the values); AID 504454;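 active = response above a set limit, near 3 SD of response in nonfluorescent compounds, cut at about 42% in these data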
Target sequence (P07550 whole entry, looked up): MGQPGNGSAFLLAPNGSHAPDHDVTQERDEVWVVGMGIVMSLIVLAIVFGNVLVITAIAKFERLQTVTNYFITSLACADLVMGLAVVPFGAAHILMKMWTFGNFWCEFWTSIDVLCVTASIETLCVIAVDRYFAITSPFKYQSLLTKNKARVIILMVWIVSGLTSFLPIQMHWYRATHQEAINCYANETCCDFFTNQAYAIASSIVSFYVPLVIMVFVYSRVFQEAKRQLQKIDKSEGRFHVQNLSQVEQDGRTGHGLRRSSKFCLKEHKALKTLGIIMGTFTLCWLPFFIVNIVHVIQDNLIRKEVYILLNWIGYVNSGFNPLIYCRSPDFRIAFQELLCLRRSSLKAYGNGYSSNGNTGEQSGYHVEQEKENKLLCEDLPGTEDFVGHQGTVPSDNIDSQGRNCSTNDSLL
U2OS cAMP counter: counter-screen for MC4R antagonists: nonselective cAMP signaling inhibitors | shares compounds with MC4R antagonist | parental U2OS, forskolin cAMP, LANCE TR-FRET | inhibition, % at 6.5 µM | 26% of 1,600 active;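 active = mean inhibition over triplicates above the low-control well mean plus 3 SD, set per campaign, cut at about 13% in these data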;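 note: signal is single emission at 671 nm which falls as cellular cAMP rises; 0% = forskolin-stimulated wells and 100% = buffer without forskolin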
MC4R cAMP antag: human MC4R cAMP antagonism confirmation | 27% of 1,600 active | inhibition, % at 6.5 µM | shares compounds with MC4R antagonist | AID 602195 | MC4R-expressing cells, MTII-stimulated cAMP, TR-FRET; in the data active = inhibition above about 29%;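 note: 0% = agonist stimulated wells alone and 100% = agonist stimulated wells plus saturating reference antagonist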
Starred values were filed as active, the others as inactive; ! = not active in a repeat.

What do the screens show for `N#Cc1cc2c(nc1SCC(=O)Nc1nccs1)CCCCC2`?
MC4R ag barr: 0; ABHD5-PLIN5 inh: 1; MC4R antagonist: 39*; PfGluPho inh: -8; Beta2AR agonist: -7; U2OS cAMP counter: 12; MC4R cAMP antag: 19

How did O=C(Nc1cc(F)cc(F)c1)c1sc(Cl)nc1-c1ccccc1 do in these assays?
MC4R ag barr: 6; ABHD5-PLIN5 inh: -6; MC4R antagonist: 31*; PfGluPho inh: -3; Beta2AR agonist: 6; U2OS cAMP counter: 3; MC4R cAMP antag: 9

What do the screens show for `CN1/C(=C\C(=O)c2cccnc2)Sc2ccccc21`?
MC4R ag barr: -1; ABHD5-PLIN5 inh: -2; MC4R antagonist: 0; PfGluPho inh: 26; Beta2AR agonist: -11

What do the screens show for `CC(=O)n1cc([C@@H]2C=C(C(=O)NCc3ccccc3)O[C@H](OCc3ccc(CO)cc3)C2)c2ccccc21`?
MC4R ag barr: -1; ABHD5-PLIN5 inh: 4; MC4R antagonist: 36*; PfGluPho inh: 11; Beta2AR agonist: 28; U2OS cAMP counter: -2; MC4R cAMP antag: 6

Results for CCn1c(=O)c([N+](=O)[O-])c(NCCN(C)C)c2ccccc21 ?
MC4R ag barr: -1; ABHD5-PLIN5 inh: 4; MC4R antagonist: 8; PfGluPho inh: -3; Beta2AR agonist: -3

How did CN(C)CCCNC(=O)/C(=C/c1ccc(-c2ccc([N+](=O)[O-])cc2)o1)NC(=O)c1ccccc1 do in these assays?
MC4R ag barr: -2; ABHD5-PLIN5 inh: 4; MC4R antagonist: -15; PfGluPho inh: -7; Beta2AR agonist: -47

What do the screens show for `CS(=O)(=O)c1ccc(C(=O)OCC(=O)NC(=O)C2COc3ccccc3O2)cc1[N+](=O)[O-]` (configuration not stated)?
MC4R ag barr: -2; ABHD5-PLIN5 inh: 4; MC4R antagonist: 31*; PfGluPho inh: 2; Beta2AR agonist: 5; U2OS cAMP counter: 13; MC4R cAMP antag: 21

What do the screens show for `Cc1ccc(S(C)(=O)=O)cc1C(=O)OCC(=O)N1CCCC1=O`?
MC4R ag barr: -3; ABHD5-PLIN5 inh: 6; MC4R antagonist: 5; PfGluPho inh: -6; Beta2AR agonist: -3

How did O=C(COC(=O)c1nc(Cl)c(Cl)c(Cl)c1Cl)c1ccc[nH]1 do in these assays?
MC4R ag barr: -3; ABHD5-PLIN5 inh: -1; MC4R antagonist: 39*; PfGluPho inh: -5; Beta2AR agonist: 6; U2OS cAMP counter: 11; MC4R cAMP antag: 37*

What do the screens show for `Cc1ccc(Cl)cc1NC(=O)Nc1cccs1`?
MC4R ag barr: -2; ABHD5-PLIN5 inh: -3; MC4R antagonist: 30*; PfGluPho inh: -9; Beta2AR agonist: -11; U2OS cAMP counter: -1; MC4R cAMP antag: -2

How did CCN(CC(=O)Nc1ccc(Cl)c(S(=O)(=O)N(C)C)c1)CC(=O)NC(C)C do in these assays?
MC4R ag barr: 0; ABHD5-PLIN5 inh: -4; MC4R antagonist: 30*; PfGluPho inh: -5; Beta2AR agonist: 2; U2OS cAMP counter: 1; MC4R cAMP antag: -15

How did O=C(Nc1nnc(-c2ccc(F)cc2)s1)C1CCN(S(=O)(=O)c2ccc(Cl)cc2)CC1 do in these assays?
MC4R ag barr: 4; ABHD5-PLIN5 inh: -8; MC4R antagonist: 0; PfGluPho inh: -11; Beta2AR agonist: 1

What do the screens show for `Cc1ccccc1N(C(=O)c1snc(C(N)=O)c1N)C(C(=O)NCc1ccccc1)c1ccc(O)cc1` (configuration not stated)?
MC4R ag barr: 2; ABHD5-PLIN5 inh: -8; MC4R antagonist: 28; PfGluPho inh: -5; Beta2AR agonist: -1

How did COC(=O)COc1ccc(NS(=O)(=O)c2cccc([N+](=O)[O-])c2)cc1 do in these assays?
MC4R ag barr: -2; ABHD5-PLIN5 inh: -8; MC4R antagonist: 31*; PfGluPho inh: 1; Beta2AR agonist: 15; U2OS cAMP counter: 22*; MC4R cAMP antag: 43*

What do the screens show for `O=C(CCCN1C(=O)/C(=C/c2ccccc2)SC1=S)Nc1ccccc1O`?
MC4R ag barr: 6; ABHD5-PLIN5 inh: 7; MC4R antagonist: -3; PfGluPho inh: -5; Beta2AR agonist: 0

How did CC1CCC2(CC1)NC(=O)N(CC(=O)NC(=O)Nc1ccc3c(c1)OCCO3)C2=O (configuration not stated) do in these assays?
MC4R ag barr: 3; ABHD5-PLIN5 inh: 1; MC4R antagonist: 29*; PfGluPho inh: -9; Beta2AR agonist: 3; U2OS cAMP counter: -3; MC4R cAMP antag: -12

Results for O=C(CNC(=O)c1ccccc1)OCN1C(=O)c2ccccc2C1=O ?
MC4R ag barr: 1; ABHD5-PLIN5 inh: 12; MC4R antagonist: 31*; PfGluPho inh: -10; Beta2AR agonist: 0; U2OS cAMP counter: 14*; MC4R cAMP antag: 22

Results for CC1=C([N+](=O)[O-])C(c2ccccc2)NC(=O)N1 (configuration not stated) ?
MC4R ag barr: 2; ABHD5-PLIN5 inh: 0; MC4R antagonist: 15; PfGluPho inh: 13; Beta2AR agonist: 2

What do the screens show for `COC(=O)C(Cc1ccccc1)NC(=O)CCNC(=O)c1ccc(Br)cc1` (configuration not stated)?
MC4R ag barr: 1; ABHD5-PLIN5 inh: -15; MC4R antagonist: 29*; PfGluPho inh: -20; Beta2AR agonist: 11; U2OS cAMP counter: -9; MC4R cAMP antag: -20

Results for COc1ccc(-c2cc(C(=O)Nc3cc(OC)cc(C(=O)Nc4cccc(C(F)(F)F)c4)c3)[nH]n2)cc1 ?
MC4R ag barr: 7; ABHD5-PLIN5 inh: 0; MC4R antagonist: 31*!; PfGluPho inh: 9; Beta2AR agonist: 8; U2OS cAMP counter: 6; MC4R cAMP antag: 19

What do the screens show for `O=C(Nc1ccc(N2CCCC2)cc1)c1ccc(Cl)cc1Cl`?
MC4R ag barr: -2; ABHD5-PLIN5 inh: -2; MC4R antagonist: -1; PfGluPho inh: -3; Beta2AR agonist: 0

How did Cc1cccnc1NC(=O)C(C)N1C(=O)c2ccccc2C1=O (configuration not stated) do in these assays?
MC4R ag barr: 1; ABHD5-PLIN5 inh: 2; MC4R antagonist: 31*; PfGluPho inh: -3; Beta2AR agonist: -6; U2OS cAMP counter: -5; MC4R cAMP antag: -18

How did O=C(CN1CCN(Cc2ccccc2F)C1=O)NC1CCCC1 do in these assays?
MC4R ag barr: 0; ABHD5-PLIN5 inh: 2; MC4R antagonist: 29*; PfGluPho inh: 20; Beta2AR agonist: -5; U2OS cAMP counter: -1; MC4R cAMP antag: -5

How did NS(=O)(=O)c1ccc(NC(=S)N2CCN(Cc3ccc(Cl)c(Cl)c3)CC2)cc1 do in these assays?
MC4R ag barr: -1; ABHD5-PLIN5 inh: -4; MC4R antagonist: 2; PfGluPho inh: 22; Beta2AR agonist: 0

How did Cc1cc(-c2sccc2Br)nc(-n2cccc2)n1 do in these assays?
MC4R ag barr: 4; ABHD5-PLIN5 inh: -3; MC4R antagonist: 35*; PfGluPho inh: -4; Beta2AR agonist: 19; U2OS cAMP counter: 9; MC4R cAMP antag: 4
